Data on 6 compounds can be found in ChEMBL document CHEMBL1149125, “Synthesis and biological evaluation in human monocyte-derived macrophages of N-(N-acetyl-L-cysteinyl)-S-acetylcysteamine analogues with potent antioxidant and anti-HIV activities” (2004).

The nature of this experiment: Effective dose against human immuno deficiency virus-1/Ba-L in vitro in human monocyte-derived macrophages (MDM) cells. The class given is functional. To be noted: for EC50: read-out: ED50 (the source's name). Put shortly:
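Primary human monocytes (elutriated, ≥95% pure) differentiated 7 days into MDM in DMEM/10% heat-inactivated FCS; 1 million cells pretreated 1 h with a range of concentrations, then infected with HIV-1/BaL (10 000 TCID50, moi 0.01) for 24 h at 37 °C, washed, refed; medium and drug renewed twice weekly. Supernatant RT activity summed as cumulative RT; ED50/70/90 by Chou software; triplicate, two donors.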

As for `CC(=O)N[C@@H](CS)C(=O)NCCS`, the ED70 is 75 µM, the ED90 amounted to 200 µM and the EC50 came to 40 µM.
Consider `CC(=O)N[C@@H](CSC(=O)c1ccccc1)C(=O)NCCSC(=O)C(C)C`, for which the ED70 was found to be 205 µM, the ED90 was 285 µM and the EC50 was found to be 165 µM.
In the same order, the values of `CC(=O)N[C@@H](CS)C(=O)NCCSC(=O)C(C)C` are 175 µM, 380 µM and 110 µM.
In the same order, the values of `CC(=O)N[C@@H](CSC(C)=O)C(=O)NCCSC(=O)C(C)C` are 55 µM, 80 µM and 45 µM.
In the case of `CC(=O)N[C@@H](CS)C(=O)NCCSC(C)=O`, the ED70 worked out at 80 µM, the ED90 stood at 195 µM and the EC50 is 45 µM.
The corresponding values for `CC(=O)N[C@@H](CS)C(=O)NCCSC(=O)C(C)(C)C` are 185 µM, 270 µM and 145 µM.
